The subject of experiment [1] is RT-112. Put plainly: Antiproliferative activity against human RT112 cells after 48 hrs by MTT assay. The conditions noted are these: RT-112, 48 h. In kind it is functional, cell-based. In short, it runs like this: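 RT112 bladder carcinoma cells in RPMI 1640 with 10% FCS and 2 mM glutamine, 37 °C, 5% CO2. Seeded 3×10^3 cells/well, treated after 24 h with a concentration series for 48 h; DMSO vehicle control. MTT 3 h at 37 °C, formazan dissolved in DMSO, A570 with 650 nm reference. Survival relative to vehicle (100%); IC50 from dose-response curves; triplicates, three independent experiments.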

The subject of experiment [2] is RT-112. Put plainly: Cell cycle arrest in human RT112 cells by accumulation of cells at G2/M phase at 3 uM after 12 hrs by propidium iodide-staining-based flow cytometry (reference value: 14%). In kind it is functional.
For experiment [3], the system named is RT-112. Put plainly: Cell cycle arrest in human RT112 cells by accumulation of cells at G1 phase at 3 uM after 12 hrs by propidium iodide-staining-based flow cytometry (reference value: 69%). In kind it is functional.
For experiment [4], the system named is RT-112. As to the kind of experiment: Cell cycle arrest in human RT112 cells by accumulation of cells at S phase at 3 uM after 12 hrs by propidium iodide-staining-based flow cytometry (reference value: 17%). In kind it is functional. A general note: A flow cytometer gives signals particle by particle.
The subject of experiment [5] is RT-112. As to the kind of experiment: Cell cycle arrest in human RT112 cells by accumulation of cells at G2+M phase at 3 uM after 24 hrs by propidium iodide-staining-based flow cytometry (reference value: 14%). In kind it is functional.
Experiment [6] relates to RT-112. As to the kind of experiment: Induction of apoptosis in human RT112 cells assessed as hypodiploid DNA at sub-G1 phase after 48 hrs by propidium iodide-staining-based flow cytometry. In kind it is functional, cell-based. In short, it runs like this: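 Same PI/RNase flow cytometry as the cell cycle work in RT112 cells, with treatment extended to 48 h. Apoptosis scored as a hypodiploid (sub-G1) DNA peak; DMSO vehicle as control.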

Experiment [7] relates to RT-112. Put plainly: Cell cycle arrest in human RT112 cells by accumulation of cells at G2+M phase at 4 uM after 12 hrs by propidium iodide-staining-based flow cytometry (reference value: 14%). In kind it is functional.
The test system of experiment [8] is RT-112. Put plainly: Cell cycle arrest in human RT112 cells by accumulation of cells at G2+M phase at 4 uM after 24 hrs by propidium iodide-staining-based flow cytometry (reference value: 14%). In kind it is functional.

pIC50: −log10 of the molar value. The source made the active and inactive calls. The calls are words filed in the database; no cut-off is given here.

Here are results for 15 compounds from ChEMBL document CHEMBL1833941, “Structural requirement of arylindolylpropenones as anti-bladder carcinoma cells agents” (Bioorg Med Chem, 2011).

Consider `COc1cc(/C=C/C(=O)c2cn(C)c3ccccc23)cc(OC)c1OC`, for which the negative logarithm of the IC50 (pIC50) (usually the IC50 on a negative log10 scale, so that one unit is a factor of ten) in experiment [1] is 4.37. In turn, `CN1CCN(c2ccccc2/C=C/C(=O)c2cn(C)c3ccccc23)CC1` gave a pIC50 in experiment [1] of 4.58. The same measure, in the same setting: as for `Cn1cc(C(=O)/C=C/c2ccccc2)c2ccccc21`, the figure is 4.51.

`COc1cc(OC)c(/C=C/C(=O)c2cn(C)c3ccccc23)c(OC)c1` had a pIC50 in experiment [1] of 5.49. Also, the Activity in experiment [2] was determined as 74%; in experiment [3] it was 16%. The result in experiment [4] was inactive. Moreover, the result in experiment [5] and in experiment [6] was Active. For `COc1cc(OC)c(/C=C/C(=O)c2cn(C)c3ccc(C(=O)O)cc23)c(OC)c1`, in experiment [1], the pIC50 was 4.06. In experiment [1], `COc1cccc(OC)c1/C=C/C(=O)c1cn(C)c2ccccc12` gave a pIC50 of 4.32. The compound `Cn1cc(C(=O)/C=C/c2c(Cl)cccc2Cl)c2ccccc21` had a pIC50 in experiment [1] of 5.11. Compared with the last compound, the pIC50 is 0.79 log units higher. `CN(C)c1ccc(/C=C/C(=O)c2cn(C)c3ccccc23)cc1`: in experiment [1], the pIC50 was 5.12. Regarding `Cn1ccc2cc(/C=C/C(=O)c3cn(C)c4ccccc34)ccc21`, the pIC50 in experiment [1] was 5.40. Besides, the Activity is listed as 65% in experiment [7] and 34% in experiment [8]. For the same compound, the result in experiment [6] was Active. As to `Cn1cc(C(=O)/C=C/c2ccccc2F)c2ccccc21`, the pIC50 in experiment [1] was 4.54. In turn, `COc1ccc(/C=C/C(=O)c2cn(C)c3ccccc23)c(OC)c1` had a pIC50 in experiment [1] of 4.24. On the same count and under the same terms, the same measure for `Cn1cc(/C=C/C(=O)c2cn(C)c3ccccc23)c2ccccc21`: 4.20; for `COc1cc(OC)c(C(=O)/C=C/c2ccc3c(ccn3C)c2)c(OC)c1`: 4.27; for `CN1CCN(c2ccc(/C=C/C(=O)c3cn(C)c4ccccc34)cc2)CC1`: 4.93.

In experiment [1], `COc1cc(OC)c(/C=C/C(=O)c2cn(C)c3ccc(OC)cc23)c(OC)c1` gave a pIC50 of 5.51. Also, the figures for the Activity in experiment [2] and in experiment [3] were 91% and 5%, respectively. For the same compound, in experiment [4], the outcome was inactive. The result in experiment [5] and in experiment [6] was Active.
